Results taken from ChEMBL document CHEMBL2321721 (ACS Med Chem Lett, 2013).
Activity calls are given as the source filed them. The rule behind the calls is not given here.

Experiments:
[1] = Partition coefficient, log P of the compound; format: physicochemical; conditions: octanol/water
[2] = target: T1, Ribosomal protein S6 kinase alpha-3 (Homo sapiens, UniProt P51812); assay: Inhibition of recombinant RSK2 (unknown origin) expressed in baculovirus infected Sf9 cells assessed as decrease in substrate phosphorylation using GST-fusion protein containing ERalpha-Ser167 sequence-RLASTND as substrate by chemiluminescence analysis
T1 sequence (P51812 whole entry, the tested form may be a part): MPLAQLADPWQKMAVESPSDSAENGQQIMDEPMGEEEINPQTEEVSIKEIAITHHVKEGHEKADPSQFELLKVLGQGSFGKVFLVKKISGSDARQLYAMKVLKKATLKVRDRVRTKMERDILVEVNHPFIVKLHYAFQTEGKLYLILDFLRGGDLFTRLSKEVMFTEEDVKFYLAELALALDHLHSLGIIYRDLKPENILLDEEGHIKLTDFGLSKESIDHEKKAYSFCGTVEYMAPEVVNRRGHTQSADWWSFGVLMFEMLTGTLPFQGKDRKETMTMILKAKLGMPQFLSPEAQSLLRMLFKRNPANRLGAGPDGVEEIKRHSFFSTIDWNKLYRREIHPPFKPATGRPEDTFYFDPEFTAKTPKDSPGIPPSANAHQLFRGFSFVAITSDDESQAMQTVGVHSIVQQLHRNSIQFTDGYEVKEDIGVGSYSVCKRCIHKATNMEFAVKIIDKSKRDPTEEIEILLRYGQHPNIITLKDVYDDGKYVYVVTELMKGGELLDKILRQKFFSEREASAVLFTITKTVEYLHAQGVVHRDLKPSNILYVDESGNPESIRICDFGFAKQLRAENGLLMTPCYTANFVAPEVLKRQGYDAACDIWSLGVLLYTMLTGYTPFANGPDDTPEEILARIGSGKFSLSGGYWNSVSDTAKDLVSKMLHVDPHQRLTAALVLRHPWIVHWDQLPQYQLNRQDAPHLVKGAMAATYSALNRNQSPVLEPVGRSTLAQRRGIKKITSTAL

[3] = target: T1, Ribosomal protein S6 kinase alpha-3; assay: Ratio of SL0101 IC50 to compound IC50 for recombinant RSK2 (unknown origin) expressed in baculovirus infected Sf9 cells by chemiluminescence analysis
MCF7 [4] = assay: Decrease in cyclin D1 level in human PMA-stimulated MCF7 cells at 25 uM pretreated for 24 hrs prior to PMA addition measured after 20 mins by immunoblot analysis; format: functional, cell-based
In short: (§1)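 MCF-7 cells pretreated with inhibitor or vehicle, then stimulated with PMA or treated with DMSO vehicle. Lysates analysed by immunoblotting for eEF2 phosphorylation and other RSK biomarkers. Inhibitor concentrations were 100 μM or 25 μM.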

[5] = target: T1, Ribosomal protein S6 kinase alpha-3; assay: Inhibition of RSK2 in human PMA-stimulated MCF7 cells assessed as decrease in expression of 27kDa protein harboring (Lys/Arg)X(Lys/Arg)XX(pSer/pThr) motif at 25 uM pretreated for 24 hrs prior to PMA addition measured after 20 mins immunoblot analysis; format: cell-based; in short: as §1
[6] = target: T1, Ribosomal protein S6 kinase alpha-3; assay: Inhibition of RSK2 in human MCF7 cells assessed as reduction of PMA-induced decrease in EF2 kinase phosphorylation at 25 uM pretreated for 24 hrs prior to PMA addition measured after 20 mins by immunoblot analysis; format: cell-based; in short: as §1
MCF7 [7] = assay: Inhibition of human MCF7 cell proliferation assessed as decrease in ATP content at 25 uM after 48 hrs by CellTiter-GloTM assay relative to SL0101; format: functional; conditions: MCF7, 48 h
In short: (§2)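 Compounds added at time 0 to MCF-7 or MCF-10A cells at various concentrations, 25 μM or lower. Proliferation read as ATP content after 48 h of treatment, expressed as fold proliferation as a percentage of vehicle-treated cells. n = 3 in quadruplicate, SD, Student's t test.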

MCF-10A = assay: Inhibition of human MCF10A cell proliferation assessed as decrease in ATP content after 48 hrs by CellTiter-GloTM assay; format: cell-based; in short: as §2
Plasma = assay: Cmax in CD1 mouse plasma at 2.5 mg/kg, ip; format: ADME, organism-based; set-up: dose 2.5 mg/kg, route intraperitoneal; conditions: in vivo
In short: (§3)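 Male CD-1 mice given a single dose, 1 mg/kg iv or 2.5 mg/kg ip, in 1:1:15 Cremophor:EtOH:phosphate-buffered saline carrier. Plasma concentrations measured. AUC extrapolated to infinity and normalized to dose in mg/kg. C0 is maximum plasma concentration extrapolated to t = 0. Cmax is the observed maximum plasma concentration.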

[8] = Half life in CD1 mouse at 2.5 mg/kg, ip; format: ADME, organism-based; set-up: dose 2.5 mg/kg, route intraperitoneal; conditions: in vivo; in short: as §3
MCF7 [9] = assay: Decrease in cyclin D1 level in human PMA-stimulated MCF7 cells at 100 uM pretreated for 2 hrs prior to PMA addition measured after 20 mins by immunoblot analysis; format: functional, cell-based; in short: as §1
[10] = target: T1, Ribosomal protein S6 kinase alpha-3; conditions: MCF7, 100 uM
[11] = Half life in CD1 mouse at 1 mg/kg, iv; format: ADME, organism-based; set-up: dose 1 mg/kg, route intravenous; conditions: in vivo; in short: as §3
[12] = Initial plasma concentration in CD1 mouse at 1 mg/kg, iv; format: ADME, organism-based; set-up: dose 1 mg/kg, route intravenous; in short: as §3
Mus musculus [13] = assay: Dose normalized AUC in CD1 mouse at 2.5 mg/kg, ip; format: ADME, organism-based; set-up: dose 2.5 mg/kg, route intraperitoneal; conditions: in vivo; in short: as §3
Mus musculus [14] = assay: Dose normalized AUC in CD1 mouse at 1 mg/kg, iv; format: ADME, organism-based; set-up: dose 1 mg/kg, route intravenous; conditions: in vivo; in short: as §3
[15] = target: T1, Ribosomal protein S6 kinase alpha-3; conditions: MCF7, 100 uM; remark: listed apart in the source

Question: For `CC(C)C[C@@H]1O[C@@H](Oc2c(-c3ccc(O)cc3)oc3cc(O)cc(O)c3c2=O)[C@H](O)[C@H](O)[C@H]1O`, which logP [1] is on record?
Answer: 2.41

Question: For `CCC[C@@H]1O[C@@H](Oc2c(-c3ccc(O)cc3)oc3cc(O)cc(O)c3c2=O)[C@H](O)[C@H](O)[C@H]1O`, which logP [1] is on record?
Answer: 2.2

Question: What does the source list for `CCC[C@@H]1O[C@@H](Oc2c(-c3ccc(O)cc3)oc3cc(O)cc(O)c3c2=O)[C@H](OC(C)=O)[C@H](O)[C@H]1OC(C)=O`?
Answer: IC50 [2]: 0.62 µM; logP [1]: 3.39

Question: Which Ratio IC50 [3] does the source give for `CCC[C@@H]1O[C@@H](Oc2c(-c3ccc(O)cc3)oc3cc(O)cc(O)c3c2=O)[C@H](O)[C@H](OC(C)=O)[C@H]1OC(C)=O` here?
Answer: > 40

Question: And the inhibition (MCF7 [4])?
Answer: Active

Question: What about the logP [1] of the same molecule?
Answer: 3.17

Question: What about the inhibition [5] of the same molecule?
Answer: Active

Question: And the inhibition [6]?
Answer: Active

Question: And the inhibition at 25 µM (MCF7 [7])?
Answer: 50%

Question: And the Activity (MCF-10A)?
Answer: Non-toxic

Question: With `CCC[C@@H]1O[C@@H](Oc2c(-c3ccc(O)cc3)oc3cc(O)cc(O)c3c2=O)[C@H](O)[C@H](O)[C@H]1OC(C)=O` as the molecule, how does the IC50 [2] read?
Answer: 1.5 µM

Question: What about the logP [1] of the same molecule?
Answer: 2.9

Question: Which results are given for `CC(=O)O[C@@H]1[C@@H](OC(C)=O)[C@@H](O)[C@H](Oc2c(-c3ccc(O)cc3)oc3cc(O)cc(O)c3c2=O)O[C@H]1C`?
Answer: Cmax (Plasma): 1851 ng/mL; half-life [8]: 24 min; inhibition (MCF7 [9]): Active; inhibition [10]: Active; logP [1]: 2.11; half-life [11]: 9 min; C0 [12]: 291 ng/mL; AUC/dose (Mus musculus [13]): 1023 ng·kg·h/mL/mg; AUC/dose (Mus musculus [14]): 38.7 ng·kg·h/mL/mg; inhibition [15]: Active

Question: Which IC50 [2] does the source give for `CCC[C@@H]1O[C@@H](Oc2c(-c3ccc(O)cc3)oc3cc(O)cc(O)c3c2=O)[C@H](OC(C)=O)[C@H](OC(C)=O)[C@H]1OC(C)=O` here?
Answer: 1.77 µM

Question: And the logP [1]?
Answer: 3.87

Question: With `CC[C@@H]1O[C@@H](Oc2c(-c3ccc(O)cc3)oc3cc(O)cc(O)c3c2=O)[C@H](O)[C@H](O)[C@H]1O` as the molecule, how does the IC50 [2] read?
Answer: 1.51 µM

Question: And the logP [1]?
Answer: 1.64
